Data on two compounds can be found in ChEMBL document CHEMBL3045498, “Antifeedant and larvicidal activities of Rhein isolated from the flowers of Cassia fistula L” (2011).

A word on the mortality: it is the share of the test organisms that died. By LC50 is commonly meant the concentration that kills 50% of the test population.

Common to all, as to type: functional
Assay [1] relates to Spodoptera litura. Put plainly: Larvicidal activity against Spodoptera litura fed on compound-treated castor leaf assessed as mortality at 125 ppm after 96 hr relative to control. An outline of the steps: (§1)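 Larvae were fed 24 h on leaf discs treated with compound at several concentrations, then kept on untreated fresh leaves. Diet was replaced every 24 h, and larval mortality was scored 96 h after treatment.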

The test system of assay [2] is Helicoverpa armigera. Put plainly: Larvicidal activity against Helicoverpa armigera fed on compound-treated cotton leaf assessed as mortality at 250 ppm after 96 hr relative to control. An outline of the steps:
as §1

In assay [3] the test system is Spodoptera litura. In words: Larvicidal activity against Spodoptera litura fed on compound-treated castor leaf assessed as mortality at 500 ppm after 96 hr relative to control. An outline of the steps:
as §1

The subject of assay [4] is Spodoptera litura. In words: Antifeedant activity against pre-starved fourth-instar larva of Spodoptera litura fed on compound-treated castor leaf assessed as antifeedant index at 250 ppm after 24 hr by leaf disc no choice method.
In assay [5] the test system is Helicoverpa armigera. In words: Larvicidal activity against Helicoverpa armigera fed on compound-treated cotton leaf assessed as mortality at 1000 ppm after 96 hr relative to control. An outline of the steps: as §1
Assay [6] has as its system Helicoverpa armigera. In words: Larvicidal activity against Helicoverpa armigera fed on compound-treated cotton leaf assessed as mortality after 96 hr relative to control. An outline of the steps: as §1
The test system of assay [7] is Helicoverpa armigera. In words: Antifeedant activity against pre-starved fourth-instar larva of Helicoverpa armigera fed on compound-treated cotton leaf assessed as antifeedant index at 250 ppm after 24 hr by leaf disk no choice method.
Assay [8] concerns Spodoptera litura. In words: Antifeedant activity against pre-starved fourth instar larva of Spodoptera litura fed on compound-treated castor leaf assessed as antifeedant index at 125 ppm after 24 hr by leaf disc no choice method.
For assay [9], the system named is Spodoptera litura. Put plainly: Antifeedant activity against pre-starved fourth-instar larva of Spodoptera litura fed on compound-treated castor leaf assessed as antifeedant index at 500 ppm after 24 hr by leaf disc no choice method.
The subject of assay [10] is Helicoverpa armigera. In words: Antifeedant activity against pre-starved fourth-instar larva of Helicoverpa armigera fed on compound-treated cotton leaf assessed as antifeedant index at 125 ppm after 24 hr by leaf disk no choice method.
Assay [11] relates to Spodoptera litura. Put plainly: Larvicidal activity against Spodoptera litura fed on compound-treated castor leaf assessed as mortality at 1000 ppm after 96 hr relative to control. An outline of the steps:
as §1

Assay [12] relates to Helicoverpa armigera. Put plainly: Antifeedant activity against pre-starved fourth-instar larva of Helicoverpa armigera fed on compound-treated cotton leaf assessed as antifeedant index at 1000 ppm after 24 hr by leaf disk no choice method.
Assay [13] deals with Helicoverpa armigera. Put plainly: Antifeedant activity against pre-starved fourth-instar larva of Helicoverpa armigera fed on compound-treated cotton leaf assessed as antifeedant index at 500 ppm after 24 hr by leaf disk no choice method.
In assay [14] the test system is Spodoptera litura. In words: Larvicidal activity against Spodoptera litura fed on compound-treated castor leaf assessed as mortality at 250 ppm after 96 hr relative to control. An outline of the steps: as §1
Assay [15] deals with Helicoverpa armigera. Put plainly: Larvicidal activity against Helicoverpa armigera fed on compound-treated cotton leaf assessed as mortality at 125 ppm after 96 hr relative to control. An outline of the steps: as §1
The test system of assay [16] is Spodoptera litura. In words: Larvicidal activity against Spodoptera litura fed on compound-treated castor leaf assessed as mortality after 96 hr relative to control. An outline of the steps: as §1
Assay [17] deals with Helicoverpa armigera. In words: Larvicidal activity against Helicoverpa armigera fed on compound-treated cotton leaf assessed as mortality at 500 ppm after 96 hr relative to control. An outline of the steps: as §1
Assay [18] has as its system Spodoptera litura. In words: Antifeedant activity against pre-starved fourth-instar larva of Spodoptera litura fed on compound-treated castor leaf assessed as antifeedant index at 1000 ppm after 24 hr by leaf disc no choice method.

SMILES strings stand for the structures. Converted amounts (≈) assume the structure as drawn.

On to `C/C=C(\C)C(=O)O[C@H]1C[C@@H](OC(C)=O)[C@@]2(C(=O)OC)CO[C@H]3[C@@H](O)[C@@](C)([C@]45O[C@@]4(C)[C@@H]4C[C@H]5O[C@@H]5OC=C[C@@]54O)[C@H]4[C@]1(CO[C@]4(O)C(=O)OC)[C@@H]32` [AZADIRACHTIN A], for which the values for the mortality at 125 ppm in assay [1] and in assay [15] were 52.5% and 38.8%, respectively. For the same compound, the mortality at 250 ppm in [2] amounted to 61.2%; in [14], 73.8%. Moreover, the mortality at 500 ppm in [3] came to 100%; in assay [17], 95%. For the same compound, the AFI in assay [4] is 70.08%; in assay [7], 64.13%; in assay [8], 60.12%; in assay [9], 78.66%; in assay [10], 53.5%; in [12], 86.47%. For the same compound, the AFI in assay [13] worked out at 75.88%; in [18], 88.02%. The mortality at 1000 ppm in assay [5] and in assay [11] was 100% in each case. Further, the LC50 in assay [6] came to 186 µg/mL (≈ 258 µM); in [16], 128 µg/mL (≈ 177 µM).
On to `O=C(O)c1cc(O)c2c(c1)C(=O)c1cccc(O)c1C2=O` [RHEIN], for which the mortality at 125 ppm was determined as 0% in assay [1] and 22.5% in assay [15]. Further, the mortality at 250 ppm in assay [2] worked out at 32.5%; in assay [14], 15%. Further, the mortality at 500 ppm came out at 21.2% in [3] and 50% in [17]. In addition, the AFI in assay [4] was 33.05%; in assay [7] it was 55.06%; in [8], 27.28%; in [9] it was 40.85%; in [10] it was 47.82%; in [12], 76.13%. The AFI in assay [13] is recorded as 59.98%; in assay [18], 56.79%. In addition, the mortality at 1000 ppm in assay [5] stood at 67.5%; in assay [11], 36.2%. In addition, the results for the LC50 in assay [6] and in assay [16] were 606 µg/mL (≈ 2130 µM) and 1190 µg/mL (≈ 4200 µM), respectively.
